Assay results reported in ChEMBL document CHEMBL1127072, “Discovery and synthesis of methyl 2,5-dimethyl-4-[2- (phenylmethyl)benzoyl]-1H-pyrrole-3-carboxylate (FPL 64176) and analogues: the first examples of a new class of calcium channel activator” (J Med Chem, 1993).

Tests used:
[1] = species on record: Cavia porcellus; assay: Tested for the force increase in guinea pig atria at 100 uM; assay type: functional; settings: read-out: Inhibition
In short: (§1)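 Guinea pig atria paced at 1 Hz, with developed tension recorded at a single test concentration (10, 30 or 100 µM). The increase is given as a percentage of the isoprenaline maximum.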

[2] = tested on: GH3; assay: Tested for the increase in [Ca2+] uptake into rat pituitary growth hormone3 (GH3) cells at 10 uM; assay type: functional; settings: read-out: Inhibition
In short: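 Rat pituitary GH3 cells were depolarized with 50 mM K⁺ and ⁴⁵Ca²⁺ uptake was measured at a single 10 µM test concentration. Response is expressed relative to the maximal uptake produced by Bay K 8644.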

[3] = tested on: GH3; assay: Tested for the increase in [Ca2+] uptake into rat pituitary growth hormone3 (GH3) cells; assay type: functional, cell-based
In short: (§2)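 ⁴⁵Ca²⁺ uptake into rat pituitary GH3 cells depolarized with 50 mM K⁺, used as the measure of channel activation. EC50 is the test concentration producing 50% of the maximal uptake obtained with Bay K 8644.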

[4] = species on record: Cavia porcellus; assay: Tested for the force increase in guinea pig atria; assay type: functional
In short: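 Inotropic activity was measured on guinea pig atria paced at 1 Hz. EC50 is the concentration that raises developed tension to 50% of the isoprenaline maximum.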

[5] = tested on: GH3; assay: Tested for the 50% of the maximal [Ca2+] uptake produced by Bay K 8644 at 10 uM in rats; assay type: functional, Rattus norvegicus
[6] = species on record: Cavia porcellus; assay: Tested for the force value required to increase developed tension to 50% of the isoprenaline maximum at 0.3 uM; assay type: functional
[7] = tested on: GH3; assay: Tested for 45 [Ca2+] uptake in rat pituitary growth hormone3 (GH3) cells; assay type: functional, cell-based; in short: as §2
[8] = species on record: Cavia porcellus; assay: Tested for the force value required to increase developed tension to 50% of the isoprenaline maximum at 10 uM; assay type: functional
[9] = tested on: GH3; assay: Tested for the 50% of the maximal [Ca2+] uptake produced by Bay K 8644 at 1 uM in rats; assay type: functional, Rattus norvegicus
[10] = tested on: GH3; assay: Tested for the inhibition of [Ca2+] uptake into rat pituitary growth hormone3 (GH3) cells at 10 uM; assay type: functional
[11] = species on record: Cavia porcellus; assay: Tested for the force increase in guinea pig atria at 30 uM; assay type: functional; in short: as §1
[12] = species on record: Cavia porcellus; assay: Tested for the force increase in guinea pig atria at 10 uM; assay type: functional; in short: as §1

SMILES	EC50 [3] [µM]	EC50 [4] [µM]	also measured
COC(=O)c1c(C)[nH]c(C)c1C(=O)c1ccccc1[N+](=O)[O-]			Atrial force increase (% of isoprenaline maximum) at 100 µM [1]: 17%; Ca2+ uptake increase (% of Bay K 8644 maximum) at 10 µM [2]: 0%
COC(=O)c1c[nH]cc1C(=O)c1ccccc1Cc1ccccc1	6.2	2.1	
COC(=O)c1c(C)[nH]c(C)c1C(=O)c1ccccc1Cc1ccccc1		0.049	Max [5]: 383%; Max [6]: 105%; EC50 [7]: 0.016 µM
COC(=O)c1c[nH]c(C)c1C(=O)c1ccccc1Cc1ccccc1	0.089	0.144	
COC(=O)C1=C(C)NC(C)=C([N+](=O)[O-])C1c1ccccc1C(F)(F)F (centres undefined)		1.95	Max [8]: 61%; Max [9]: 100%; EC50 [7]: 0.015 µM
COC(=O)c1c(C(=O)c2ccccc2Cc2ccccc2)c[nH]c1C	0.42	0.46	
COC(=O)c1c(C)[nH]c(C)c1C(=O)c1ccccc1F	1.3	70	
COC(=O)c1c(C)[nH]c(C)c1C(=O)c1ccccc1OC(=O)c1ccccc1O	0.5	3.8	
COC(=O)c1c(C)[nH]c(C)c1C(=O)c1cc(Cl)ccc1Cl	0.6	3.98	
COC(=O)c1c(C)[nH]c(C)c1C(=O)c1ccccc1	5.4	21.9	
COC(=O)c1c(C)[nH]c(C)c1C(=O)c1cccc(Cl)c1Cl			inhibition at 10 µM [10]: 0%; inhibition at 30 µM [11]: 18%
COC(=O)c1c(C)[nH]c(C)c1C(=O)c1ccccc1I	3.4	5.9	
COC(=O)c1c(C)[nH]c(C)c1C(=O)c1ccccc1Cl	3.3	14	
COC(=O)c1c(C)[nH]c(C)c1C(=O)c1ccccc1OC			Atrial force increase (% of isoprenaline maximum) at 100 µM [1]: 44%; Ca2+ uptake increase (% of Bay K 8644 maximum) at 10 µM [2]: 0%
COC(=O)c1c(C)[nH]c(C)c1C(=O)c1ccc(Cl)cc1Cl			inhibition at 10 µM [12]: 40%; Ca2+ uptake increase (% of Bay K 8644 maximum) at 10 µM [2]: 0%
COC(=O)c1c(C)[nH]c(C)c1C(=O)c1ccccc1Br	2.4	8.95	
COC(=O)c1ccccc1C(=O)c1c(C)[nH]c(C)c1C(=O)OC			Atrial force increase (% of isoprenaline maximum) at 100 µM [1]: 16%; Ca2+ uptake increase (% of Bay K 8644 maximum) at 10 µM [2]: 0%
COC(=O)c1c(C)[nH]c(C)c1C(=O)c1ccccc1C	3.6	9.47	
COC(=O)c1c(C)[nH]c(C)c1C(=O)c1ccccc1C(F)(F)F	4.3	4.84	
COC(=O)c1c(C)[nH]c(C)c1C(=O)c1c(Cl)cccc1Cl			Atrial force increase (% of isoprenaline maximum) at 100 µM [1]: 0%; Ca2+ uptake increase (% of Bay K 8644 maximum) at 10 µM [2]: 0%
